V-ATPase pHluor: regulators of yeast V-ATPase proton pumping, primary screen, pHLuorin cytosolic pH fluorescence. 350,000 compounds, 0.37% hits. S. cerevisiae. response, % at 10 µM; in the data active means response mostly above about 7.3%, no sharp cut-off; inactive means mostly below about 5.4%; further: actives read high
NR2E3 ag-1: NR2E3 agonists in two-hybrid cells, primary screen, cell-based, luminescence, CHO-S, Gal4-NCOR/VP16-NR2E3; inhibition of corepressor binding, % at 3.98 µM; Photoreceptor-specific nuclear receptor (Homo sapiens), Q9Y5X4; luciferase; 360,000 compounds, 0.35% hits; AID 602229, 2012;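 active means inhibition above the mean of all tested compounds plus 3 SD, cut at about 70% in these data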;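 further: 0% = DMSO with NR2E3 transfected cells and 100% = cells lacking NR2E3 construct; higher means lower luciferase signal from less NR2E3 corepressor binding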
FXN GAA850 act: FXN promoter activators, primary screen, cell-based, luciferase luminescence, HEK293 lucGAA850 | 360,000 compounds, 0.56% hits | activation, % at 6 µM | HEK293 lucGAA850 FXN promoter luciferase reporter, 24 h; percent of 10 µM SAHA response;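 active means activation above the average of all compounds screened plus 3 SD, cutoff fixed separately per campaign, cut at about 7.5% in these data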;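 further: 0% = DMSO wells and 100% = 10 µM SAHA wells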
HIV Env fusion: inhibitors of HIV-1 Env-driven cell-cell fusion, primary screen, HeLa-JRFL effector, CEM21 target cells, luciferase | AID 651610, 2012 | 360,000 compounds, 1.1% hits | inhibition, % at 12.3 µM;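 active means mean replicate inhibition score of at least 50 and every replicate individually at or above 50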;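 further: 0% = plate neutral controls and 100% = maraviroc near 300 nM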
NR2E3 ag-2: inhibitors of NR2E3-RetCOR corepressor binding, primary screen, NR2E3 agonist project, biochemical, TR-FRET, GST-NR2E3, biotin-RetCOR; Photoreceptor-specific nuclear receptor (Homo sapiens), Q9Y5X4; 1536-well; inhibition of corepressor binding, % at 4.78 µM; 320,000 compounds, 0.12% hits;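 active means percent inhibition above the cutoff of mean plus 3 SD of all tested compounds, set per screening campaign, cut at about 20% in these data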;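 further: 0% = DMSO wells and 100% = biotin wells as full block of FRET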
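Material: NR2E3–RetCOR corepressor complex | Quantity: 1.35 nM GST-tagged NR2E3 final | Schedule: 5 h at 4 °C | Replication: Singlicate compound wells | Reagent: RetCOR corepressor, biotinylated, 7 nM | Controls: Biotin wells as high control, 0.6% DMSO wells as low control | Signal: TR-FRET, Eu(K)-anti-GST donor, streptavidin-D2 acceptor, ex 340, em 617/671 nm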
GalR3 antag: GalR3 antagonists in HEK293 cells, primary screen, cell-based, fluorescence readout; Galanin receptor type 3 (Homo sapiens), O60755; HEK293 GalR3-CNG cAMP membrane potential fluorescence; galR3 body fused to GalR1 C-terminus; inhibition, % at 3 µM; 360,000 compounds, 0.44% hits;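 active means inhibition above the screen-wide average plus 3 SD, cut at about 13% in these data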;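 further: forskolin and galanin both at EC90 stimulate the cells; cAMP rise reported by CNG channel membrane potential dye signal; 0% = forskolin plus galanin with DMSO and 100% = forskolin alone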
NR2E3 ag confirm-1: NR2E3 agonists, confirmation, biochemical, TR-FRET | shares compounds with NR2E3 ag-2 | cell-free NR2E3 corepressor release, 5 h | activation (reported as inhibition), % at 3.98 µM | AID 2379, 2010 | 360 compounds, 39% hits; in the data active means activation above about 20%
PPARg-NCOR2 ag: agonists of PPARg-NCOR2 corepressor interaction, counter-screen for NR2E3 agonist project, biochemical, TR-FRET. shares compounds with NR2E3 ag-2. TR-FRET PPARg-NCOR2 coregulator interaction. inhibition, % at 3.98 µM. 360 compounds, 45% hits. AID 504787, 2011; in the data active means inhibition above about 20%;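 further: 0% = DMSO vehicle and 100% = wells without protein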
V-ATPase pH SP: yeast V-ATPase proton pumping modulators, confirmation, S. cerevisiae, pH-sensitive GFP, second cherry-pick; shares compounds with V-ATPase pHluor; S. cerevisiae pHLuorin cytosolic pH, V-ATPase proton transport; response, % at 10 µM; 980 compounds, 2% hits; AID 602197, 2012; in the data active means response above about 24%;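 further: plate controls were vehicle wells for no effect and positive control wells for full effect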
GAA30 counter: GAA30 FXN promoter activators, confirmation, counter-screen for GAA850 frataxin promoter activator project, cell-based, luminescence, HEK293, lucGAA30, triplicate; HEK293 lucGAA30 FXN promoter luciferase, 24 h; DMSO = 0%, 5 µM ipriflavone = 100%; 1,900 compounds, 66% hits; shares compounds with FXN GAA850 act; AID 588350, 2011; activation, % at 6 µM;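 active means mean activation above the mean of solvent-only control wells plus 3 SD, cut at about 22% in these data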;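 further: counterscreen of GAA850 promoter hits where activity marks nonselective or luminescence artifacts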
FXN GAA850 conf: FXN GAA850 promoter activators in reporter cells, confirmation, cell-based, luminescence, HEK293 lucGAA850, triplicate. shares compounds with FXN GAA850 act. HEK293 lucGAA850 FXN promoter luciferase reporter, 24 h; 100% = activation by SAHA. activation, % at 6 µM. 1,900 compounds, 86% hits. AID 588351, 2011;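 active means mean activation above a set limit taken from the primary screen, cut at about 8% in these data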;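 further: 0% = DMSO wells and 100% = 10 µM SAHA wells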
NR2E3 ag confirm-2: NR2E3 agonist confirmation in cells, cell-based, luminescence, CHO-S two-hybrid. CHO-S mammalian two-hybrid NR2E3-NCOR, luciferase luminescence. shares compounds with NR2E3 ag-1. inhibition, % at 3.98 µM. 2,300 compounds, 51% hits;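 active means average inhibition above a cutoff equal to the mean inhibition of all tested compounds plus one SD, cut at about 70% in these data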;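 further: 0% = DMSO in NR2E3 cells and 100% = DMSO in cells lacking NR2E3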
VP16 counter: GAL4-VP16 reporter modulators, confirmation, counter-screen for NR2E3 agonist project, cell-based, luminescence, CHO-S, high throughput; inhibition, % at 3.98 µM; shares compounds with NR2E3 ag-1; CHO-S GAL4-VP16 luciferase reporter; 2,300 compounds, 29% hits;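 active means mean inhibition above a cutoff equal to the average over all tested compounds plus one standard deviation, cut at about 70% in these data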;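 further: luciferase from a UAS reporter driven by GAL4-VP16 transactivation; 0% = DMSO with VP16-transfected cells and 100% = DMSO with cells lacking VP16; higher means less reporter light so more repression of VP16 activity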
Active calls of the source: *; nt = not tested or not shown; [ ] = another dose, or the depositor's remark. Only some compounds are listed: those with a hit (about 2.2% of all), similar ones and a draw of the others.

SMILES | V-ATPase pHluor | NR2E3 ag-1 | FXN GAA850 act | HIV Env fusion | NR2E3 ag-2 | GalR3 antag | V-ATPase pH SP | others
Cc1[nH]c(C)c(S(=O)(=O)N(Cc2ccccc2)C(C)(C)C)c1C(=O)N1CCCC1 | 10* | -21 | 3 | 30 | 0 | -5 | 3
COc1ccc(OC)c(-c2cc(C(=O)Nc3c(C)n(C)n(-c4ccccc4)c3=O)no2)c1 | -8 | 51 | 3 | -20 | -2 | 6 | nt | NR2E3 ag confirm-2=13;VP16 counter=21
CCN1CCN(CCCNC(=O)Cn2nc(C)n3nc(-c4ccccc4)cc3c2=O)CC1 | 19* | -14 | 2 | -4 | -1 | 4 | 2
Cc1ccc(C(=O)Nc2cccc(C(F)(F)F)c2)cc1NC(=O)c1csc(-c2ccncc2)n1 | -3 | -24 | 4 | nt | 3 | nt | nt
C[C@H](CO)N1C[C@H](C)[C@@H](CN(C)C(=O)C2CCCCC2)Oc2cc(C#CC3CC3)ccc2S1(=O)=O | nt | nt | nt | 10[16.7 µM] | nt | nt | nt
Cc1ccc(S(=O)(=O)N(C)C[C@H]2OCCCC[C@H](C)Oc3ccc(N(C)C)cc3C(=O)N([C@@H](C)CO)C[C@@H]2C)cc1 | nt | nt | nt | -16[16.7 µM] | nt | nt | nt
C(=C\c1nnc(-c2cccs2)o1)/c1ccccc1 | 13* | -120 | 4 | nt | -1 | -8 | 4
CCCOC(=O)c1ccc(-c2ccc(C=O)o2)cc1 | 8.2* | -148 | 2 | nt | -1 | -2 | 5
CO[C@H]1CN(C)C(=O)c2cc(NS(C)(=O)=O)ccc2OC[C@@H](C)N(C(=O)C2CCC2)C[C@H]1C | nt | nt | nt | -2[16.7 µM] | nt | nt | nt
COc1ccccc1NC(=O)c1ccc(COc2ccccc2OC)cc1 | 10* | -15 | -1 | -10 | -1 | -2 | 1
O=C(C[C@H]1C[C@H]2c3cc(NC(=O)C4CCC4)ccc3O[C@H]2[C@@H](CO)O1)NCc1cc(F)ccc1F | nt | nt | nt | -3[16.7 µM] | nt | nt | nt
COCC#Cc1cnc2c(c1)C(=O)N([C@@H](C)CO)C[C@@H](C)[C@H](CN(C)C)O2 | nt | nt | nt | -20[16.7 µM] | nt | nt | nt
CCc1oc2ccccc2c1C(=O)c1cc(Br)c(O)c(Br)c1 | -8 | 92* | 1 | -23 | 38* | -2 | nt | NR2E3 ag confirm-1=31*;PPARg-NCOR2 ag=45*;NR2E3 ag confirm-2=98*;VP16 counter=79*
Cc1onc(-c2c(F)cccc2Cl)c1C(=O)Nc1nnc(C(F)(F)F)s1 | 1 | 92* | 1 | 29 | 23* | -5 | nt | NR2E3 ag confirm-1=20*;PPARg-NCOR2 ag=-11;NR2E3 ag confirm-2=96*;VP16 counter=77*
O=S(N1CCCCC1)C12CC3CC(CC(C3)C1)C2 (stereo not drawn) | 15* | 20 | -1 | 17 | 1 | -3 | 2
Cc1cc(-c2ccc(Cl)cc2)c(C#N)c(N)n1 | 5 | -33 | 8.2* | nt | 39* | -3 | nt | NR2E3 ag confirm-1=26*;PPARg-NCOR2 ag=26*;GAA30 counter=16;FXN GAA850 conf=15*
CS(=O)c1ccccc1COC(=O)Nc1ccc(Cl)cc1 (stereo not drawn) | -4 | -8 | 1 | nt | 0 | 2 | nt
Cc1cc(C)c(NC(=O)CSc2ccc(-c3ccccn3)nn2)c(C)c1 | 11* | -16 | 0 | -7 | 2 | 3 | 0
NS(=O)(=O)c1ccc(CCNC(=O)c2ccco2)cc1 | 11* | -11 | 0 | 15 | -1 | 4 | -1
CCOC(=O)C1CCCN(Cc2nc(N)nc(Nc3ccc(Cl)cc3)n2)C1 (stereo not drawn) | -2 | 17 | 0 | nt | 4 | -4 | nt
COCCN(Cc1ccccc1)C(=O)c1c(C)nn(-c2ccccc2)c1C | 9.2* | -6 | 1 | 10 | -2 | -2 | 0
COCC(=O)Nc1ccc2c(c1)C(=O)N(C)C[C@@H](OC)[C@@H](C)CN[C@H](C)CO2 | nt | nt | nt | 11[16.7 µM] | nt | nt | nt
Cc1ccc(-c2cc(C(=O)NCCCN3CCOCC3)no2)cc1 | 0 | 35 | -9 | 29 | 0 | -4 | nt
COc1cc(CNCc2ccc(OC)c(OC)c2OC)cc(OC)c1 | 12* | -18 | -5 | 14 | 1 | -7 | -5
Cn1cnc(S(=O)(=O)N[C@@H]2CC[C@H](CC(=O)NCC3CC3)O[C@H]2CO)c1 | nt | nt | nt | 1[16.7 µM] | nt | nt | nt
CCOC(=O)C(C)Sc1nc(-c2ccccn2)ncc1OC (stereo not drawn) | 4 | 44 | 0 | 1 | -4 | -5 | nt
Nc1cccc(P(=O)(c2ccccc2)c2ccccc2)c1 | 9.6* | 0 | 1 | 13 | -1 | -7 | 1
Cc1ccc(C(=O)Nc2ccccc2C(=O)NCc2ccco2)cc1 | 0 | -37 | 1 | nt | nt | -7 | nt
COCC(=O)N(C)C[C@@H]1Oc2ncc(C3=CCCCC3)cc2C(=O)N([C@H](C)CO)C[C@H]1C | nt | nt | nt | -11[16.7 µM] | nt | nt | nt
